In ChEMBL document CHEMBL4393705, “New chalcone-sulfonamide hybrids exhibiting anticancer and antituberculosis activity” (Eur J Med Chem, 2019):
In brackets after ≈: the same amount, converted by molar mass.

Tests used:
CCRF-CEM = experiment: Anticancer activity against human CCRF-CEM cells assessed as cell growth inhibition measured after 48 hrs by SRB assay; assay type: functional
In short: (§1)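 NCI-60 five-dose screen at 100, 10, 1.0, 0.1 and 0.01 µM final. Cells in RPMI-1640 with 5% FBS and 2 mM glutamine were seeded 24 h ahead at 37°C, 5% CO2. Compound exposure was 48 h, followed by TCA fixation and SRB staining, read at 515 nm. GI50 is the concentration giving 50% lower net protein increase than control, using time-zero plates.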

SK-MEL-28 = experiment: Anticancer activity against human SK-MEL-28 cells assessed as cell growth inhibition measured after 48 hrs by SRB assay; assay type: functional; details: SK-MEL-28, 48 h
In short: (§2)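 NCI 60-cell screen, five-dose mode at 100, 10, 1.0, 0.1 and 0.01 µM. Cells grown in RPMI-1640 with 5% FBS and 2 mM L-glutamine, seeded and held 24 h at 37°C, 5% CO2, then exposed for 48 h. Fixed with cold TCA (10% final), stained with 0.4% SRB and read at 515 nm. Time-zero plates were used. GI50 is the concentration giving 50% lower net protein increase than control.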

SNB-19 = experiment: Anticancer activity against human SNB19 cells assessed as cell growth inhibition measured after 48 hrs by SRB assay; assay type: functional; details: SNB-19, 48 h; in short: as §2
A549 = experiment: Anticancer activity against human A549 cells assessed as cell growth inhibition measured after 48 hrs by SRB assay; assay type: functional; details: A549, 48 h; in short: as §1
UACC-62 = experiment: Anticancer activity against human UACC62 cells assessed as cell growth inhibition measured after 48 hrs by SRB assay; assay type: functional; details: UACC-62, 48 h; in short: as §2
SR = experiment: Anticancer activity against human SR cells assessed as cell growth inhibition measured after 48 hrs by SRB assay; assay type: functional; in short: as §2
MDA-MB-435 = experiment: Anticancer activity against human MDA-MB-435 cells assessed as cell growth inhibition measured after 48 hrs by SRB assay; assay type: functional; details: MDA-MB-435, 48 h; in short: as §1
[1] = tested on: Mycobacterium tuberculosis; experiment: Antitubercular activity against Mycobacterium tuberculosis H37Rv ATCC27294 measured after 2-3 weeks by agar dilution SPOTi assay; assay type: functional; details: H37Rv ATCC 27294
In short: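 Agar dilution SPOTi on Middlebrook 7H10 with 0.5% glycerol and 10% OADC. Final compound levels 50, 20, 10, 5, 2 mg/L, added from DMSO dilutions. 2 µL of a 10^6 CFU/mL inoculum from a 4-week Löwenstein-Jensen culture spotted per well, incubated 2-3 weeks at 37°C. MIC is the lowest concentration with no visible growth. Repeated on a separate day; isoniazid was the reference.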

SK-OV-3 = experiment: Anticancer activity against human SKOV3 cells assessed as cell growth inhibition measured after 48 hrs by SRB assay; assay type: functional; details: SK-OV-3, 48 h; in short: as §2
PC-3 = experiment: Anticancer activity against human PC3 cells assessed as cell growth inhibition measured after 48 hrs by SRB assay; assay type: functional; details: PC-3, 48 h; in short: as §1
NCI-H23 = experiment: Anticancer activity against human NCI-H23 cells assessed as cell growth inhibition measured after 48 hrs by SRB assay; assay type: functional; details: NCI-H23, 48 h; in short: as §1
MCF7 = experiment: Anticancer activity against human MCF7 cells assessed as cell growth inhibition measured after 48 hrs by SRB assay; assay type: functional; details: MCF7, 48 h; in short: as §1
Staphylococcus aureus = experiment: Antibacterial activity against Staphylococcus aureus measured every 120 mins for 36 hrs by LB broth two-fold serial dilution method; assay type: functional
In short: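 Panel of 12 laboratory and clinical S. aureus strains with varied drug-susceptibility patterns. Compounds were two-fold serially diluted in LB broth from a maximum of 32 mg/L. Growth was followed by OD600 every 120 min for 36 h. Vancomycin was the positive control, and runs were in duplicate.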

[2] = tested on: Mycolicibacterium smegmatis; experiment: Antibacterial activity against Mycobacterium smegmatis MC2 155 measured after 48 hrs by agar dilution SPOTi assay; assay type: functional; details: MC2 155, 48 h
In short: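 SPOTi agar dilution on Middlebrook 7H10 without OADC. Cells were passaged in Middlebrook 7H9 and then spotted. Compounds were tested at 100, 50, 20, 10 and 5 mg/L, with kanamycin as positive control. Plates were incubated 48 h at 37°C. MIC was taken as the lowest concentration with no visible growth.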

SF-539 = experiment: Anticancer activity against human SF539 cells assessed as cell growth inhibition measured after 48 hrs by SRB assay; assay type: functional; details: SF-539, 48 h; in short: as §2
IGROV-1 = experiment: Anticancer activity against human IGROV1 cells assessed as cell growth inhibition measured after 48 hrs by SRB assay; assay type: functional; details: IGROV-1, 48 h; in short: as §1
SK-MEL-2 = experiment: Anticancer activity against human SK-MEL-2 cells assessed as cell growth inhibition measured after 48 hrs by SRB assay; assay type: functional; details: SK-MEL-2, 48 h; in short: as §2
HOP-92 = experiment: Anticancer activity against human HOP92 cells assessed as cell growth inhibition measured after 48 hrs by SRB assay; assay type: functional; details: HOP-92, 48 h; in short: as §1
KM12 = experiment: Anticancer activity against human KM12 cells assessed as cell growth inhibition measured after 48 hrs by SRB assay; assay type: functional; details: KM12, 48 h; in short: as §1
U-251 = experiment: Anticancer activity against human U251 cells assessed as cell growth inhibition measured after 48 hrs by SRB assay; assay type: functional; details: U-251, 48 h; in short: as §2
786-0 = experiment: Anticancer activity against human 786-O cells assessed as cell growth inhibition measured after 48 hrs by SRB assay; assay type: functional; details: 786-0, 48 h; in short: as §1
[3] = Selectivity index, ratio of LC50 for mouse 3T3 cells to MIC for Mycobacterium tuberculosis H37Rv ATCC27294; assay type: toxicity; details: read-out: Selectivity Index
M14 = experiment: Anticancer activity against human M14 cells assessed as cell growth inhibition measured after 48 hrs by SRB assay; assay type: functional; details: M14, 48 h; in short: as §1
HT-29 = experiment: Anticancer activity against human HT-29 cells assessed as cell growth inhibition measured after 48 hrs by SRB assay; assay type: functional; details: HT-29, 48 h; in short: as §1
Malme-3M = experiment: Anticancer activity against human MALME-3M cells assessed as cell growth inhibition measured after 48 hrs by SRB assay; assay type: functional; in short: as §1
MDA-MB-231 = experiment: Anticancer activity against human MDA-MB-231 cells assessed as cell growth inhibition measured after 48 hrs by SRB assay; assay type: functional; details: MDA-MB-231, 48 h; in short: as §1
OVCAR-8 = experiment: Anticancer activity against human OVCAR8 cells assessed as cell growth inhibition measured after 48 hrs by SRB assay; assay type: functional; details: OVCAR-8, 48 h; in short: as §1
[4] = read-out: LC50 (the source's name)

## COc1ccc(C(=O)/C=C/c2ccc(Cl)cc2)cc1S(N)(=O)=O
CCRF-CEM
  GI50: 3.34 µM
  LC50: > 100 µM
SK-MEL-28
  GI50: 3.24 µM
SK-MEL-28; [4]
  CC50: 37.2 µM
SNB-19
  GI50: 3.1 µM
  LC50: 33.4 µM
A549
  GI50: 2.69 µM
  LC50 (concentration killing 50% of cells): 30.8 µM
UACC-62
  GI50: 4.88 µM
UACC-62; [4]
  CC50: 44.8 µM
SR
  GI50: 0.86 µM
  LC50 (concentration giving 50% net cell kill): > 100 µM
MDA-MB-435
  GI50: 4.34 µM
  LC50 (concentration killing 50% of cells present at time zero): 41.6 µM
[1]
  MIC: 14 µM (≈ 4.93 µg/mL)
SK-OV-3
  GI50: 5.96 µM
  LC50 (concentration killing 50% of cells relative to time zero): 43.1 µM
PC-3
  GI50: 2.24 µM
  LC50: 17 µM
NCI-H23
  GI50: 2.54 µM
  LC50: 40.9 µM
MCF7
  GI50: 1.3 µM
  LC50: > 100 µM
Staphylococcus aureus
  MIC: > 57 µM
[2]
  MIC: > 175 µM
SF-539
  GI50: 1.6 µM
SF-539; [4]
  CC50: 6.82 µM
IGROV-1
  GI50: 2.67 µM
  LC50 (concentration giving 50% net cell kill): 48.1 µM
SK-MEL-2
  GI50: 12.4 µM
SK-MEL-2; [4]
  CC50: 53.2 µM
HOP-92
  GI50: 2.14 µM
  LC50: 21.4 µM
KM12
  GI50: 1.73 µM
  LC50 (lethal concentration, 50% net cell kill): 8.26 µM
U-251
  GI50: 1.96 µM
  LC50: 9.33 µM
786-0
  GI50: 1.74 µM
786-0; [4]
  CC50: 7.82 µM
[3]
  selectivity ratio: 0.29
M14
  GI50: 2.13 µM
M14; [4]
  CC50: 21.2 µM
HT-29
  GI50: 3.26 µM
  LC50 (concentration giving 50% net cell kill): 84 µM
Malme-3M
  GI50: 5.89 µM
  LC50: 54.8 µM
MDA-MB-231
  GI50: 3.48 µM
  LC50: 40.1 µM
OVCAR-8
  GI50: 3.55 µM
  LC50 (concentration giving 50% net cell kill): 32.6 µM
